# H69AR inhibit = proliferation blockers of H69AR lung cancer cells, primary screen, cell-based, human, 86K library | AID 598, 2007 | viability, % at 10 µM | actives 6% (n = 85,000) | H69AR lung tumor viability, ATP luminescence, 72 h; active compounds read low;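 active means viability at or below 40%; inactive means viability above 40%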;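 further: multidrug resistant small cell line overexpressing MRP-1 efflux transporter; 100% = mean luminescence of untreated control wells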
# HCT116 bCat-KO = primary screen for growth suppressors in beta-catenin knockout HCT116 cells (colon tumor, human). HCT116 beta-catenin knockout viability, CellTiter-Glo, 60 h; active compounds read low. viability, % at 10 µM. actives 1.5% (n = 140,000). AID 818, 2007;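 active means viability at or under a set limit, the compound median less 4 SD, cut at about 6% in these data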;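 further: 0% = Hyamine 1622 control at 20 µM and 100% = untreated cell control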
# HUVEC prolif 384 = inhibitors of HUVEC proliferation, primary screen, cell-based, 384-well; actives 1.1% (n = 86,000); AID 648, 2007; viability, % at 10 µM (by protocol); CellTiter-Glo luminescence, 72 h; active compounds read low;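 active means viability at or below 30%; inactive means viability above 30%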;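 further: 100% = median luminescence of DMSO-only cell control wells on each plate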
# Lung fibro prol = antiproliferative effect on LL 47 fibroblasts – human, LL 47 cells, CellTiter-Glo luminescence, primary screen; AID 719, 2007; viability, % at 10 µM; actives 1.1% (n = 85,000); LL 47 human lung fibroblast viability, ATP luminescence; active compounds read low;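 active means viability at or below 50% in the single dose screen; inactive means viability above 50%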;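 further: compound exposure lasted 72 h before the ATP readout; 100% = median luminescence of untreated cell-only wells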
#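 Test system: LL 47 human lung fibroblasts / Quantity: 1,150 cells in each well / Medium: IMEM growth medium with 15% fetal bovine serum / Incubation: 72 h compound exposure at 37 °C after overnight plating / Detection: CellTiter-Glo luminescence measuring cellular ATP / Read-out: % viability versus median cells-only luminescence / Benchmarks: cell-only wells, no compound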
# HCT116 PTEN-null = growth suppression of PTEN-null HCT116, primary screen, cell-based, CellTiter-Glo | HCT116 PTEN-null viability, 60 h; active compounds read low | viability, % at 10 µM | actives 1.2% (n = 140,000) | AID 827, 2007;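 active means viability at or below a set limit, 4 SD under the median of all tested compounds, cut at about 3.7% in these data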;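 further: PTEN knockout HCT116 line with beta catenin targeted HCT116 as companion control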
# An asterisk follows results filed as active; x = no result shown. Shown is part of a subset that was picked to be rich in hits.
SMILES,H69AR inhibit,HCT116 bCat-KO,HUVEC prolif 384,Lung fibro prol,HCT116 PTEN-null
CC(C)NC(=O)c1ccc2c(c1)nnn2C,91.4,85.8,99.2,117.5,105.2
COc1ccccc1-c1c(C)nn2c(N3CCN(c4ccccc4OC)CC3)cc(C)nc12,92.7,15.4,81.4,106.0,35.6
CCCCn1c(NC(=O)c2ccccc2Cl)c(C#N)c2nc3ccccc3nc21,20.1*,58.2,54.6,94.4,43.1
Cc1nc(S(=O)(=O)N(C)c2ccccc2)c(C#N)c(C)c1Cl,4.2*,3.3*,83.4,39.4*,4.1
O=C(CS(=O)c1ccc(C(F)(F)F)cc1[N+](=O)[O-])Oc1ccccc1 (stereo not drawn),3.1*,90.5,24.5*,44.4*,84.2
O=Cc1ccc(Sc2nnc(-c3ccccc3)o2)c([N+](=O)[O-])c1,2.0*,16.7,2.4*,78.7,5.8
NS(=O)(=O)c1ccc(Nc2nc(-c3ccc4ccccc4c3)cs2)cc1,32.0*,98.9,86.4,78.8,91.0
Cc1noc(C)c1COc1cccc(C(=O)NCc2cccc(Cl)c2)c1,102.1,85.8,90.1,92.1,69.5
CC(=O)N(C(C)=O)c1ncc2c([nH]c3ccccc32)c1C#N,37.4*,68.8,63.1,72.4,75.8
CC(NC(=O)c1ccc(Br)cc1)c1ccccc1 (stereo not drawn),x,84.1,x,x,87.8
O=C(Nc1ccc(Cl)c(-c2nc3ccccc3[nH]2)c1)c1ccc2c(c1)OCO2,x,76.9,x,x,62.7
C=CCn1c(O)c(C2=c3ccccc3=NC2=O)s/c1=N/c1nccs1,23.2*,27.7,65.8,41.7*,26.9
Nc1nc2c(F)cccc2s1,x,97.3,x,x,98.5
O=C1CN(C(=O)c2ccccc2)c2ccccc2N1,83.2,96.0,105.5,107.8,101.3
COc1cc2c(cc1NC(=O)c1cccnc1)oc1ccccc12,35.1*,87.9,64.0,84.5,85.4
CCc1ccc2c(CN(CC)Cc3nc4ccccc4c(=O)[nH]3)cc(=O)oc2c1,35.8*,65.5,82.9,90.1,64.2
COc1cc2nc(C3CCC3)n(NC(=O)COc3ccccc3)c(=O)c2cc1OC,72.6,46.3,83.8,91.1,55.1
CCOC(=O)C(=Cc1cc(=O)c(OC)co1)C(=O)OCC,x,1.9*,x,x,1.4*
COc1ccc(NC(=O)CSc2ncn[nH]2)c([N+](=O)[O-])c1,x,89.9,x,x,99.4
COc1ccc(-c2cc(C(F)(F)F)n3ncc(C(=O)NCC4CCCO4)c3n2)cc1 (stereo not drawn),20.4*,71.6,99.0,97.5,61.3
CC1=NN(c2ccccc2)C(=O)/C1=C\N1CC(C)OC(C)C1 (stereo not drawn),x,86.9,x,x,87.2
CCOc1cc2[nH]c(=O)n(CC3CCC(C(=O)NC4CCCCC4)CC3)c(=O)c2cc1OCC (stereo not drawn),90.4,x,29.8*,100.4,x
Cc1ccc2nc(-c3ccc(N4C(=O)CC(N5CCC(C(N)=O)CC5)C4=O)cc3)sc2c1 (stereo not drawn),x,97.8,x,x,90.2
Cc1[nH]c2ccccc2c1SCCN,34.6*,x,96.0,94.0,x
CC(CN1CCOCC1)OC(=O)c1ccc(Br)cc1 (stereo not drawn),0.6*,2.8*,48.5,6.3*,2.4*
SMILES,H69AR inhibit,HCT116 bCat-KO,HUVEC prolif 384,Lung fibro prol,HCT116 PTEN-null
COc1cccc(N/C(SC)=C(/C#N)C(N)=O)c1,28.1*,76.3,79.9,95.0,85.7
O=C1CSC(=S)N1Cc1cccnc1,1.2*,3.9*,51.2,36.5*,3.2*
C=CCNCCOc1ccc(C(C)(C)c2ccccc2)cc1,x,74.3,x,x,77.0
CN1CCN(c2ccccc2NC(=O)c2ccc(-c3ccccc3)cc2)CC1,32.9*,47.0,48.4,87.5,27.6
CCCCOC(=O)CSCC(=O)N1N=C(c2cccs2)CC1c1ccc(F)cc1 (stereo not drawn),x,92.0,x,x,106.5
Cc1cc(C(=O)CN2C(=O)NC(C)(c3cccc(Br)c3)C2=O)c(C)n1Cc1ccco1 (stereo not drawn),87.1,1.8*,79.3,86.7,3.4*
CCc1nc(SCC(=O)Nc2nccs2)c2oc3ccccc3c2n1,13.2*,89.9,69.3,76.0,93.2
O=c1oc2ccccc2cc1-c1csc(Nc2nc3ccc(F)cc3s2)n1,x,80.2,x,x,67.5
O=C(Nc1c(Cl)cc(Cl)cc1C(=O)NCCN1CCOCC1)c1ccc(Cl)cc1Cl,64.0,93.8,87.2,98.5,91.4
CCc1nnc(NC(=O)CSc2nc(-c3ccccc3)c(-c3ccccc3)o2)s1,x,45.6,x,x,36.1
COc1ccc(S(=O)(=O)Nc2cc(C)ccc2OC)cc1C,43.7,90.4,84.7,94.5,85.2
CCOC(=O)c1cccc(NC2c3ccccc3C(=O)N2Cc2ccco2)c1 (stereo not drawn),88.4,69.8,93.7,102.7,83.6
Cn1c(=O)n(C)c2cc(NC(=O)CSc3nnc(-c4ccccc4O)n3-c3ccccc3)ccc21,32.9*,60.3,74.8,90.4,63.1
Cc1cnc(C(=O)OCC(=O)Nc2oc(-c3ccccc3)c(-c3ccccc3)c2C#N)cn1,33.6*,98.5,97.9,71.1,96.4
COc1ccc(Nc2nnc(SC(C(=O)Nc3ccc(OC)c(Cl)c3)c3ccccc3)s2)cc1 (stereo not drawn),x,61.9,x,x,61.2
Cn1c(C(=O)OCC(=O)NCc2ccco2)cc2sccc21,82.4,100.2,74.3,97.5,93.9
O=C(Cn1nc(-c2ccccc2F)ccc1=O)Nc1ccc(S(=O)(=O)N2CCCCCC2)cc1,x,81.4,x,x,78.2
CCOC(=O)CC(=O)CSc1nc2c(c(C)c1C#N)CCC2,12.1*,94.2,78.5,103.5,82.3
O=C(CCN1CCC(c2ccccc2)C1)c1cccs1 (stereo not drawn),x,15.8,x,x,2.8*
COc1ccc(C)cc1NC(=O)CN1CCN(C/C=C/c2ccccc2)CC1,x,72.7,x,x,72.3
Cn1c(=O)n(C)c2cc(NC(=O)c3cc4ccccc4o3)ccc21,43.5,62.4,59.2,85.3,67.7
Cc1ccc(-c2nn3c(C)nnc3s2)cc1NC(=O)CSc1ccc(Cl)cc1,93.2,98.6,28.9*,80.2,95.8
CCN1CCN(Cc2nc3c(c(=O)n(C)c(=O)n3C)n2Cc2ccccc2Cl)CC1,76.8,99.2,85.8,91.4,87.4
Cc1cc2ncn(/N=C/c3cc(Br)ccc3O)c2cc1C,31.1*,83.5,94.1,100.0,89.3

# Source: PubChem (SRMLSC)
